# Compound activity deposited in PubChem by several laboratories.
# Many of the other results were omitted from the sample, so hits are more common in it than they were.
# ABCB1 block – blocks JC-1 efflux by human ABCB1 transporter; actives 0.067% (n = 190,000); P08183; inhibition, % at 6.6 µM; CCRF-Adr cells, flow cytometry; in the data active = inhibition above about 40%;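 also: higher value means more JC-1 retained so stronger ABCB1 efflux block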
# Target sequence (P08183 whole entry, looked up): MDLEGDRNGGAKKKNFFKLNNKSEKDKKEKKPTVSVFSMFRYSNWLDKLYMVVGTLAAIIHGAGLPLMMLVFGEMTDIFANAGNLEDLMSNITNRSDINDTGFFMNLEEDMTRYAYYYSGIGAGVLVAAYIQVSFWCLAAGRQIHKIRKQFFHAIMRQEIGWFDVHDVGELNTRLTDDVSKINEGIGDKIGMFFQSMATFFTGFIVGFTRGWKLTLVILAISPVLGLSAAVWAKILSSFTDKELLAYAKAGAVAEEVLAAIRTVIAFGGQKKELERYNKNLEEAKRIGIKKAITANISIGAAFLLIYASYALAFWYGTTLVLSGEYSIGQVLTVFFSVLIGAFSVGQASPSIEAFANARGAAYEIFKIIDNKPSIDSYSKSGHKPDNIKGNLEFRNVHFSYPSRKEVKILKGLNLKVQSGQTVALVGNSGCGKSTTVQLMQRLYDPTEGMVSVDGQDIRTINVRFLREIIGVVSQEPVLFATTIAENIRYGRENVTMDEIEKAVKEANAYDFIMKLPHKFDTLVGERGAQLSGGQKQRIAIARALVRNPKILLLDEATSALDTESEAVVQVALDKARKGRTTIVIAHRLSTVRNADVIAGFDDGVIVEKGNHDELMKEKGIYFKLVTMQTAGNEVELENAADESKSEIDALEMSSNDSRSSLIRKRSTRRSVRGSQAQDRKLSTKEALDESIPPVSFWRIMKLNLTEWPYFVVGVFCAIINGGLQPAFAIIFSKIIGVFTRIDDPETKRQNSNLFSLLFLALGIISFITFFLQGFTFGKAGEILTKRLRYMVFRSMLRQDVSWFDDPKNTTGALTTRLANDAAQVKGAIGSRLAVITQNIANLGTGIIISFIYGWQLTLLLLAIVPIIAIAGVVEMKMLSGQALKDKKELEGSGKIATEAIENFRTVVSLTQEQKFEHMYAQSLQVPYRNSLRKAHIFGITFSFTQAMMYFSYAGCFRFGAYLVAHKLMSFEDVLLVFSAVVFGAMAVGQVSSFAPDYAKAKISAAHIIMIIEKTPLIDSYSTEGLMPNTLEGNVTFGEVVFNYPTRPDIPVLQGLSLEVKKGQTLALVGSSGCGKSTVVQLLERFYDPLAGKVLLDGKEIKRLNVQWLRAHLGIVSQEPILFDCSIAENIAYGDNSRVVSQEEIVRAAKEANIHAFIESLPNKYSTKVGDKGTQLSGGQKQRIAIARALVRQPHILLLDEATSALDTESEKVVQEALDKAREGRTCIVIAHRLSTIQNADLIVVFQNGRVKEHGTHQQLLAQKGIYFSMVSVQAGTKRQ
# Calb biofilm kill – mixture kills Candida albicans biofilm cells; C. albicans biofilm persisters + clotrimazole, fluorescence viability; primary screen in compound mixtures of four per well; inhibition, % at 7.6 µM; AID 1242; actives 0.02% (n = 120,000);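 active = inhibition above 30.3% in the primary screen of four-compound pools, then above 30% when the compound was retested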;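 also: compounds exposed to preformed 24 h biofilms for 48 h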
#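 Probe or stimulus – Clotrimazole 50 µg/mL co-treatment · System – C. albicans biofilms · Schedule – 24 h biofilm formation, then 48 h compound exposure, 37 °C · Evaluation – percent inhibition of biofilm viability · Technique – 2-h Alamar Blue fluorescence, 535/590 nm excitation/emission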
# ABCG2 block – blocks JC-1 efflux by human ABCG2 transporter. IgMXP3 cells, flow cytometry. inhibition, % at 6.6 µM. actives 0.1% (n = 190,000);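 active = inhibition above 80%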
#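 Test system: ABCG2 IgMXP3 and barcoded ABCB1 CCRF-Adr cell mix; Schedule: cells with compound and JC-1, 10 min at 25 °C, rotating, no wash; Technique: flow cytometry of retained JC-1 fluorescence; Measure: % inhibition of efflux relative to nicardipine and DMSO; Controls: nicardipine high and DMSO low controls.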
# TRPML3 ag – activates the human TRPML3 channel | actives 0.29% (n = 220,000) | Q8TDD5 | AID 1448 | HEK293 TRPML3-YFP, Fluo-8 calcium fluorescence; 100% = the carbachol control signal | activation, % at 3 µM;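 active = activation above its plate's cutoff, the mean activation of the plate's test wells plus 3 SD, cut at about 12% in these data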
#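 Material: TRPML3-YFP stable HEK293 cells | Dosing: One concentration, 3 µM nominal, 0.3% DMSO | Timing: 125 s total fluorescence read per well | Technique: Fluo-8 calcium dye fluorescence, ex 470-495, em 515-575 nm | Measure: Percent activation from peak-to-basal fluorescence ratio, scaled between DMSO and carbachol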
# zfTRPN1 agonist – agonists of zebrafish TRPN1 channel. activation, % at 3 µM. actives 0.18% (n = 220,000). HEK293 zebrafish TRPN1-YFP, Fluo-8 calcium fluorescence; 100% = response to 87 µM carbachol;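 active = activation above its plate's cutoff, the mean activation of test wells on that plate plus 3 SD, cut at about 19% in these data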
#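 Material: zebrafish TRPN1-YFP in HEK293 cells; Doses: single test compound dose, 3 µM nominal, 0.3% DMSO; Timing: dye loading 1 h at 37 °C, then 30 min room temperature; Technique: intracellular calcium fluorescence with Fluo-8; Benchmarks: high carbachol 87 µM, low DMSO alone.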
# ROMK primary – modulators of human ROMK potassium channel. Tet-inducible ROMK, thallium flux fluorescence; actives lie on both sides. B-score at 10 µM. actives 2% (n = 130,000). P48048. AID 1918;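 active = signal ratio slope over the read window, or its plate-corrected B-score, at least 3 SD from the plate mean, either direction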;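 also: B-score of the F/F0 ratio slope over 7 to 12 s after thallium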
# A number is an active result; - = inactive; . = no result shown.
SMILES,ABCB1 block,Calb biofilm kill,ABCG2 block,TRPML3 ag,zfTRPN1 agonist,ROMK primary
Fc1cnc(N2CCOCC2)nc1N1CCOCC1,-,-,-,-,-,-
CCOc1ccc(C2C=C(c3ccc(F)cc3)Nc3ncnn32)cc1 (centres undefined),-,.,-,-,-,-
CC1CC(c2ccccc2)n2nc(NC(=O)c3ccco3)nc2N1 (centres undefined),-,.,-,-,-,-6.6
COCCNC(=O)C1CCN(S(=O)(=O)c2c(C)noc2/C=C/c2cccs2)CC1,.,-,.,-,-,-
CC(Sc1nc(-c2ccccc2)cs1)C(=O)Nc1ccc(Cl)cn1 (centres undefined),-,-,-,-,-,.
CCOc1ccc(/C=C2/SC(=O)NC2=S)cc1,-,-,-,14,34,4.4
Cc1cc(C)c(S(=O)(=O)N2CCCCC2)c(C)c1N(C)S(=O)(=O)c1ccccc1,-,.,-,55,-,-
Fc1ccc(-c2csc(=S)[nH]2)cc1,-,-,-,-,-,-
S=c1nc(-c2ccccc2)[nH]n1-c1ccccc1,-,.,-,-,-,6.1
Cc1nn(-c2ccccc2)c(N)c1N=Nc1ccccc1,-,-,-,-,-,.
COc1ccc([N+](=O)[O-])cc1N(CC(=O)NC(C(C)C)C(C)C)S(C)(=O)=O,-,-,-,-,-,-
O=[N+]([O-])c1ccc(Sc2cccc[n+]2[O-])c2nonc12,.,-,.,14,35,.
CS(=O)(=O)c1nc(-c2cccs2)cc(C(F)(F)F)n1,-,.,-,-,-,-4.3
COc1cc(OC)nc(-n2ncc(Br)c(Br)c2=O)n1,-,-,-,-,-,-
CCc1ccc(NC(=O)C(=O)NNC(=O)COc2cccc(OC)c2)cc1,-,-,-,-,-,2.8
O=C(NNC(=O)c1csc(-c2cccnc2)n1)c1ccccc1,.,-,.,-,-,-
CN(Cc1ccccc1)c1ncnc2ccc(Br)cc12,-,.,-,-,-,-4.7
COc1ccc(C2C(C(=O)c3ccccc3)N3c4ccccc4C=CC3C2[N+](=O)[O-])cc1 (centres undefined),-,-,-,-,-,-3.7
O=C1OCC2=C1C(c1ccc(F)cc1)c1cc3c(cc1N2)OCO3 (centres undefined),-,-,-,-,-,2.8
COc1ccccc1N1C(=O)C2C(C(=O)c3ccccc3)=NN(c3ccccc3OC)C2C1=O (centres undefined),.,-,.,-,-,.
O=C(N/C(=C\c1ccc(-c2ccccc2)o1)C(=O)N1CCOCC1)c1ccccc1,-,-,-,-,-,-3
Nc1ccc2c3c(cccc13)C(=O)N(c1ccccc1)C2=O,-,-,-,111,125,.
CC(C)c1ccc(/C=C2\Oc3c(ccc(O)c3CN3CCN(C)CC3)C2=O)cc1,-,-,-,-,-,-6.6
CCn1c(SCC(=O)N2CCc3ccccc3C2)nc2sc(C)c(C)c2c1=O,-,-,-,-,-,.
COC(=O)C1=NN(C(=O)c2cccc(Cl)c2)C(O)(C(C)(C)C)C1 (centres undefined),-,-,-,-,-,2.6
SMILES,ABCB1 block,Calb biofilm kill,ABCG2 block,TRPML3 ag,zfTRPN1 agonist,ROMK primary
Cc1nc2ccc([N+](=O)[O-])cc2[nH]1,-,-,-,-,-,-
C=CCN=c1scc(-c2ccco2)n1/N=C/c1ccc(O)c(O)c1O,.,-,.,-,-,.
N#C/C(=C\c1coc2ccc(O)cc2c1=O)C(=O)Nc1nc2ccccc2s1,.,-,.,64,222,.
O=C1OCC2=C1C(c1ccc(F)cc1)c1cc3c(cc1N2)OCCO3 (centres undefined),-,-,-,-,-,-
CCOC(=O)Cn1nc(Cc2ccccc2)c2ccccc2c1=O,-,.,-,-,-,.
CCOc1ccc(C2C=C(c3ccccc3)Nc3ncnn32)cc1 (centres undefined),-,.,-,-,-,-2.7
O=c1cc(-c2ccc(O)cc2)oc2ccccc12,-,-,-,-,-,-
COc1ccc(C(=O)NCc2nnc(SCC(=O)Nc3nc4ccccc4s3)o2)cc1OC,-,-,-,-,-,-
